Bioassay records: PubChem BioAssay, several laboratories
XBP1 UPR activ: activators of adaptive XBP1 UPR arm, primary screen, cell-based, CHO-XBP1 luciferase reporter, luminescence, uHTS; IRE1-XBP1 UPR activation; percent of tunicamycin response, DMSO as zero; activation, % at 20 µM; hit rate 0.33% among 330,000; AID 463104, 2010;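 active means versus positive control, 20 µM dose yields 30% or more activation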;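 further: 100% = tunicamycin at 10 µg/mL and 0% = DMSO only wells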
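incubation = overnight seeding at 37 °C, 6 h compound treatment at 37 °C | assay system = CHO-XBP1 cells stably carrying IRE1-XBP1-driven luciferase reporter | input = 1000 cells per well | detection = luciferase luminescence | dosing = single point, 20 µM final compound, 1% DMSO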
TLR4 MyD88 comp: inhibitors of TLR4-MyD88 association in cells, primary screen, cell-based, HeLa CL3-4, BLA complementation, FRET ratio | inhibition, % at 8.4 µM | AID 861, 2007 | hit rate 0.18% among 200,000 | HeLa CL3-4 TLR4/MyD88 BLA complementation; in the data active means inhibition above about 25%;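 further: 0% = vehicle and 100% = reference inhibitor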
UPR CHOP act: activators of apoptotic CHOP UPR arm, primary screen, cell-based, CHO-CHOP luciferase reporter, luminescence, uHTS; UPR activation; percent of tunicamycin response over DMSO baseline; activation, % at 10 µM; hit rate 0.34% among 330,000; AID 449763, 2010;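 active means at 10 µM dose, activation of 40% or more, normalized to positive control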;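 further: 100% = tunicamycin at 10 µg/mL and 0% = DMSO alone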
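System: CHO CHOP reporter cells. Amount: 500 cells per well. Buffer or medium: F12 medium, 10% FBS. Compound dosing: one dose, 10 µM in 0.5% DMSO. Incubation: 6 h compound exposure at 37 °C after overnight seeding. Technique: Steady-Glo luciferase luminescence. Benchmarks: tunicamycin and DMSO controls.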
CHOP inh: inhibitors of CHOP promoter induction, primary screen, cell-based, unfolded protein response, luciferase reporter. inhibition, % at 10 µM. hit rate 3.8% among 220,000. CHO-K1 CHOP-promoter luciferase, tunicamycin-induced, 15-18 h. AID 2732, 2010;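 active means compounds that reduced the stress-induced luciferase reporter signal by more than about 70% of percent inhibition, limit read from the data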;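 further: 0% = tunicamycin plus vehicle and 100% = wells without tunicamycin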
NOD2-RIPK2 inh: NOD2-RIPK2 binding disruptors in cells, primary screen, fluorescence, CHO cells, BLA complementation. Receptor-interacting serine/threonine-protein kinase 2 (Homo sapiens), O43353. CCF4 ratio. inhibition, % at 4.98 µM. hit rate 0.38% among 360,000. AID 624267, 2012; in the data active means inhibition above about 21%;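 further: 0% = vehicle only and 100% = reference blocker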
TLR9-MyD88 inh: inhibitors of TLR9-MyD88 association in cells, primary screen, cell-based, CHO, BLA complementation, fluorescence. Toll-like receptor 9 (Homo sapiens) + Myeloid differentiation primary response protein …. CCF4 FRET ratio. inhibition, % at 4.98 µM. hit rate 0.21% among 340,000. AID 504734, 2011;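 active means inhibition above the mean over all tested compounds plus 3 SD, cut at about 21% in these data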;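 further: 0% = DMSO only wells and 100% = clavulanate BLA inhibitor control wells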
Target sequence (Q99836 whole entry, looked up): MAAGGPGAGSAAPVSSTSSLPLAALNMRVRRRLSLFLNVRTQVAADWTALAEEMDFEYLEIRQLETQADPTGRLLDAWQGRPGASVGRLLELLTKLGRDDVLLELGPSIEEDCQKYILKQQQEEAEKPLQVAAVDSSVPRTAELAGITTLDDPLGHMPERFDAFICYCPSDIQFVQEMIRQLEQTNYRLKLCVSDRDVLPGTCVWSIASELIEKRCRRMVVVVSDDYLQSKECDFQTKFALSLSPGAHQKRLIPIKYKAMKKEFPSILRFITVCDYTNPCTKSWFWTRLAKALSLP
Target sequence (Q9NR96 whole entry, looked up): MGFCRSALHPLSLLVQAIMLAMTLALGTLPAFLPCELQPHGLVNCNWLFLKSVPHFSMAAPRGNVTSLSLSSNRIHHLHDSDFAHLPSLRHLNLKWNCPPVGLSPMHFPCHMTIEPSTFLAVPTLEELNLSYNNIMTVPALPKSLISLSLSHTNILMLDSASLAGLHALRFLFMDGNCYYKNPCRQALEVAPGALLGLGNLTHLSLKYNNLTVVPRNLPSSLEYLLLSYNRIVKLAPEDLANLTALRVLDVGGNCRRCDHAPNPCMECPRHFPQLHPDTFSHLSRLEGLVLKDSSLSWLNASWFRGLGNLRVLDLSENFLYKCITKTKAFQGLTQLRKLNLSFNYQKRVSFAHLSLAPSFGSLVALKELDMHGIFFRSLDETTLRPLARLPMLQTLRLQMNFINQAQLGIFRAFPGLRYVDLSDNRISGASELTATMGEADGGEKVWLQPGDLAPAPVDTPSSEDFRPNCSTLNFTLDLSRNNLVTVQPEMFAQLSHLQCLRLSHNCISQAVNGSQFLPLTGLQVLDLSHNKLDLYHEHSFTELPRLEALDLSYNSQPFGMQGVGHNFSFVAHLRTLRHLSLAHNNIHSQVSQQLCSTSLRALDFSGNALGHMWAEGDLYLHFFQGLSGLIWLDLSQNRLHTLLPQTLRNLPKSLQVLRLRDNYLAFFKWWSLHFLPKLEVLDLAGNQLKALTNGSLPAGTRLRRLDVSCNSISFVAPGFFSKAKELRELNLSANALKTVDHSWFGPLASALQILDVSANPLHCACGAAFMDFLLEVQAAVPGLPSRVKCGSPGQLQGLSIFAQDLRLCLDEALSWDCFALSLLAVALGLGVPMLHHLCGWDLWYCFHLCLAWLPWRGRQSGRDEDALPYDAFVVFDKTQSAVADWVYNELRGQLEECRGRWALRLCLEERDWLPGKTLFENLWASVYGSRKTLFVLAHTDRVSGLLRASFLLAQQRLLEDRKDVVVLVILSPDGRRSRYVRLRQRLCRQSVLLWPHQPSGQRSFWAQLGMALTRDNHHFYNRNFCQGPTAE
The depositor's hits bear a star; · = not tested or not shown. Shown is part of a subset that was picked to be rich in hits.

SMILES | XBP1 UPR activ | TLR4 MyD88 comp | UPR CHOP act | CHOP inh | NOD2-RIPK2 inh | TLR9-MyD88 inh
Cc1ccc(S(=O)(=O)N(C)CC(=O)Nc2ccccc2N2CCCC2)cc1 | -2.2 | · | 0.6 | · | 2.9 | -11.0
COc1ccc(Cc2c(-c3ccco3)nc3c(C)cc(Br)cn23)c(C)c1 | · | · | · | · | -1.8 | ·
CCOc1ccc(S(=O)(=O)NCCC(=O)NC2CCC(C)CC2)cc1 (stereo not drawn) | -1.4 | · | 1.3 | · | 5.5 | -0.2
O=C(Nc1nc2ccccc2s1)C1CC(=O)N(c2ccccc2)C1 (stereo not drawn) | -2.2 | -4.6 | -2.5 | -0.3 | 1.9 | 2.9
Cc1ccc(-n2c(SCC(=O)NCc3ccco3)nc3sc4c(c3c2=O)CC(C)(C)SC4)cc1 | -1.3 | -12.4 | 0.0 | 8.9 | -5.3 | -6.4
CC(=O)c1cccc(NS(=O)(=O)c2ccc(N/C=C\C(=O)c3ccc(F)cc3)cc2)c1 | -0.4 | -19.4 | 9.3 | 83.7* | -5.2 | 6.2
Cc1ccc(S(=O)(=O)Oc2ccc(/C=C3/C(=N)N4C(=NC3=O)SN=C4S(C)(=O)=O)cc2)cc1 | -2.0 | · | 0.1 | · | -4.0 | -6.2
Cc1ccsc1C(=O)OCC(=O)Nc1cccc(S(=O)(=O)N2CCOCC2)c1 | -2.3 | -16.4 | 2.1 | 25.4 | -5.9 | 7.4
CCCC(=O)NC(=S)Nc1cccc(Cl)c1N1CCCC1 | 2.7 | -4.1 | -2.8 | 81.2* | -7.9 | -10.3
COc1ccc(NC(=O)c2cc([N+](=O)[O-])ccc2O)cc1 | -11.9 | -15.7 | -9.1 | 75.0* | -2.5 | 11.2
COc1cc(NC(=O)c2ccco2)c(OC)cc1NC(=O)CCC(=O)Nc1cc(C)cc(C)c1 | -0.4 | -0.1 | -1.0 | 75.6* | 3.2 | 0.1
O=C1NC(=Nc2ccc(Cl)cc2)SC1Cc1cc(Cl)ccc1Cl (stereo not drawn) | 0.9 | 4.2 | -1.9 | 70.6* | -3.7 | -0.3
CCOc1ccccc1Nc1nnc(SCC(=O)N(C)C2CCS(=O)(=O)C2)s1 (stereo not drawn) | -0.5 | · | -0.7 | · | -1.0 | -4.1
CC(C)(C)c1ccc(CNc2ccc([N+](=O)[O-])cn2)cc1 | · | 5.0 | · | 86.7* | 4.8 | -10.4
Cc1ccc(-c2nc(-c3cccnc3)no2)c(C)c1 | 0.8 | -13.0 | 3.0 | 73.4* | 0.5 | -4.5
Cc1ccc(CSC(Nc2ccc(F)cc2)=C(C#N)C#N)cc1 | -1.1 | -3.3 | 3.7 | 75.9* | -8.3 | -12.9
COCCNC(=O)C(OC(=O)c1ccco1)c1ccc(OC)cc1 (stereo not drawn) | · | · | · | · | -2.2 | -3.2
COc1cc(NC(=O)c2ccco2)ccc1NC(=O)C(C)C | 2.2 | -0.5 | -2.0 | 80.0* | -0.1 | 3.9
NS(=O)(=O)c1ccc(-c2ccc(/C=C3\C(=O)Nc4ccccc43)o2)cc1 | 3.5 | · | 1.8 | · | · | ·
CCCCNC(=O)c1ccc(Cc2cn(C)c3ccccc23)nc1 | · | · | · | · | -1.9 | ·
COc1cc(NC(=O)NCCN2CCN(c3ccc(Cl)cc3)CC2)ccc1C | 8.9 | 14.2 | -1.7 | 84.4* | -3.4 | 3.2
CC(C)(C)c1ccc(OCC(=O)NCc2ccco2)c(Br)c1 | 4.8 | 11.1 | 2.4 | 81.1* | 13.3 | 8.7
Cc1cccc(N=C2NC(=O)/C(=C3/C(=O)N(C)c4ccccc43)S2)c1C | -0.2 | 8.3 | 3.6 | 88.0* | 6.5 | -11.8
CCN1CCN(C(C(=O)NC2CCCCC2)c2ccnc3ccccc23)CC1 (stereo not drawn) | · | · | · | · | -0.8 | ·
Nc1ccc2nc(-c3ccccc3)sc2c1 | -3.6 | -8.4 | -4.6 | 62.7 | 1.9 | 2.5
SMILES | XBP1 UPR activ | TLR4 MyD88 comp | UPR CHOP act | CHOP inh | NOD2-RIPK2 inh | TLR9-MyD88 inh
CCCCOC(=O)Nc1ccc(C(=O)OCCC)cc1 | 2.4 | 16.3 | 2.5 | 86.3* | 3.2 | 5.4
O=C(NCCC1=CCCCC1)C1CCC(CNc2nc(=S)[nH]c3ccccc23)CC1 (stereo not drawn) | 9.6 | -15.7 | 2.7 | 94.0* | 6.3 | -7.4
O=C(O)c1ccc2c(c1)C(=O)N(c1ncccn1)C2=O | -3.1 | -11.9 | 0.1 | -20.4 | -6.2 | 3.8
O=C(Nc1ccc(O)c2c(=O)cc(-c3ccccc3Cl)oc12)c1ccc(Cl)c(Cl)c1 | 16.3 | · | 7.9 | 94.3* | -4.8 | -8.7
Cc1cccc(N2CCN(CC(=O)Nc3ccccc3[N+](=O)[O-])CC2)c1C | -0.3 | -1.9 | 2.3 | 76.8* | -8.7 | -3.3
CC(=O)c1ccc(N2CCN(c3ccc(C(F)(F)F)cn3)CC2)cc1 | · | 17.5 | · | 83.3* | -8.8 | -3.8
COc1ccccc1NS(=O)(=O)c1cc(C(=O)NCCC(C)C)ccc1F | -1.7 | 4.5 | -0.7 | 18.0 | 2.0 | 4.7
CCN1CCN(C(=S)Nc2ccc3nc(N4CCN(CC)CC4)cc(C)c3c2)CC1 | -0.6 | 20.2 | 1.2 | -1.0 | -1.0 | 4.0
Cc1ccc(C(=O)n2c(N)nc3ccccc32)cc1 | -5.6 | 1.1 | -9.5 | 74.8* | -5.4 | -8.6
O=C(NNC(=O)c1cc(-c2ccc(Cl)cc2Cl)nc2ccccc12)Nc1ccccc1 | 4.6 | -11.4 | 3.4 | 95.7* | -2.7 | 6.7
Cc1cccc2sc(N(CCN(C)C)C(=O)c3cc(Cl)sc3Cl)nc12 | 2.1 | 5.1 | 2.3 | 72.0* | -7.2 | -2.4
COc1ccccc1Nc1nc(N)nc(CN2CCN(c3ccccc3F)CC2)n1 | 0.9 | -5.7 | -0.4 | 83.3* | -2.2 | 7.6
OCCCNc1ncnc2c1ncn2[C@H]1CN(C2CCCC2)C[C@@H](CO)O1 | · | · | · | · | -5.8 | ·
COc1ccc(/C=C/c2nc(-c3ccccc3O)n[nH]2)cc1 | 2.6 | -15.7 | 5.7 | 78.9* | -7.9 | -7.9
Cc1cc(SCC(=O)N/N=C/c2ccccc2C(=O)O)c(C)cc1Br | 2.0 | · | 0.3 | · | -5.4 | 0.9
C[C@@H]1CN([C@H](C)CO)S(=O)(=O)c2ccc(C#Cc3ccccc3)cc2O[C@H]1CN(C)C(=O)Nc1ccc2c(c1)OCO2 | · | · | · | · | -0.2 | 4.4
CCCCCc1c(CC)ncn1CCc1ccccc1OC | · | · | · | · | -7.0 | ·
CCC(=O)NC(=S)Nc1ccc(S(=O)(=O)NC(C)=O)cc1 | -2.0 | -7.8 | -1.8 | -1.0 | -4.2 | -2.4
Cc1cccc(C)c1NC(=O)C(c1ccccc1)n1c(=O)c(-c2ccccc2)nc2ccccc21 (stereo not drawn) | · | · | · | · | -12.7 | ·
O=C1CC(N2CCN(c3ccccc3)CC2)C(=O)N1c1ccc2c(c1)OCCO2 (stereo not drawn) | -1.9 | 16.3 | -0.4 | 20.6 | -14.2 | 3.0
COCCCN1C(=O)C(CC(=O)NCCCN(C)C)CC(C(=O)N2CCCCCC2)=C1C (stereo not drawn) | · | · | · | · | -5.2 | ·
